Screens as filed in PubChem BioAssay.
A selection: hits, their analogues and other compounds. The true share with any hit is near 9.6%.
APP 5UTR inh – APP translation inhibition; SH-SY5Y APP 5'UTR-luciferase reporter, luminescence; inhibition, % at 2 µM; 190,000 tested, 0.82% active;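 active = inhibition above a set limit, derived from the sample mean plus 3 SD, cut at about 45% in these data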
Ba/F3 V617F tox – reduce viability of Ba/F3 cells dependent on JAK2V617F; Ba/F3 EpoR-JAK2V617F viability, ATP luminescence; inhibition, % at 5.6 µM; 220,000 tested, 1.1% active;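 active = inhibition above the campaign mean plus 3 SD over all tested compounds, cut at about 24% in these data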;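 also: cytokine-independent growth of Ba/F3 cells driven by EpoR plus mutant JAK2; 0% = DMSO-treated cells and 100% = JAK inhibitor I control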
L major viab – Leishmania major promastigote growth inhibition | 200,000 tested, 9% active | Leishmania major promastigotes, resazurin fluorescence viability | inhibition, % at 10 µM; in the data active = inhibition above about 50%;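 also: promastigotes grown with compound for 44 hours at 28 °C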
BaF3 tox – reduces parental Ba/F3 cell viability, JAK2V617F counter-screen; CellTiter-Glo ATP luminescence; inhibition, % at 5.6 µM; 220,000 tested, 1.1% active;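 active = inhibition above a per-campaign cutoff, the mean inhibition of all tested compounds plus 3 SD, cut at about 27% in these data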;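 also: 0% = DMSO wells and 100% = JAK Inhibitor I control wells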
bCat nuc transl – alters nuclear translocation of beta-catenin in HeLa cells; 190,000 tested, 0.3% active; nuclear translocation activity, % at 5 µM; immunofluorescence imaging; AID 1665;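 active = nuclear translocation activity above 50% at 5 µM, with a well cell count of 50 or more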;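 also: per-cell ratio of nuclear to cytoplasmic median beta-catenin stain intensity; plate controls were DMSO negative control for no effect and GSK-3 inhibitor IX positive control for full effect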
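Test system: human HeLa cells, native beta-catenin. Compound dosing: 5 µM primary single dose, 0.1% DMSO, 0.02–20 µM confirmation series. Incubation: compound exposure 24 h at 37°C. Detection: beta-catenin immunostaining with DAPI counterstain, 20x imaging, 6 fields/well. Read-out basis: Nuclear/cytoplasmic beta-catenin signal ratio, % activation.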
MT stabilizer – microtubule stabilization, imaging screen | 200,000 tested, 0.83% active | % tubulin-high responders, % at 10 µM | HeLa tubulin immunostaining HCS, 24 h; share of cells brighter than vehicle mean+2SD;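 active = plate Z-score above 3 for both tubulin-high and condensed-nucleus cell shares, with cell loss under 80%, at 10 µM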;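 also: anti alpha tubulin signal scored within the nucleus-defined area of each cell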
BaF3 parental 2 – counter-screen for JAK2V617F inhibitors: parental Ba/F3 viability inhibitors; AID 1520; shares compounds with Ba/F3 V617F tox; 580 tested, 31% active; inhibition, % at 5.6 µM; CellTiter-Glo luminescence; cells kept alive by added IL-3;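 active = cell growth inhibition above the hit limit set in the earlier mutant JAK2 cell screen, cut at about 27% in these data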;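 also: plate controls were DMSO-treated cells for no effect and JAK Inhibitor I control wells for full effect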
JAK2V617F conf – Ba/F3 EpoR-JAK2V617F viability loss, confirmation. 580 tested, 66% active. inhibition, % at 5.6 µM. CellTiter-Glo luminescence. shares compounds with Ba/F3 V617F tox;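 active = mean inhibition above the hit cutoff derived in the earlier primary screen, cut at about 25% in these data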;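 also: 0% = DMSO-treated cells and 100% = JAK inhibitor I control wells; higher means lower luminescence from reduced cell ATP and viability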
Starred values were filed as active, the others as inactive.

Results for Cc1ccc(S(=O)(=O)N/N=C/c2ccc(C(=O)O)cc2)cc1 ?
APP 5UTR inh: -18.5; Ba/F3 V617F tox: -0.8; L major viab: -0.9; BaF3 tox: -0.9; bCat nuc transl: -0.5; MT stabilizer: 1.5

How did Cc1cc(C)cc(NC2=NCC(=O)N2Cc2ccccc2)c1 do in these assays?
APP 5UTR inh: 3.0; Ba/F3 V617F tox: 3.9; L major viab: 20.4; BaF3 tox: 6.3; bCat nuc transl: -11.9; MT stabilizer: 3.0

How did COc1cc(/C=C2/OC(=O)c3cc([N+](=O)[O-])ccc32)cc(OC)c1OC do in these assays?
APP 5UTR inh: -8.9; Ba/F3 V617F tox: -2.6; L major viab: -6.1; BaF3 tox: 2.3; MT stabilizer: 2.5

Results for Cc1cc2[nH]c3c(c[n+](C)c4ccccc34)c2cc1C ?
APP 5UTR inh: 83.4*; Ba/F3 V617F tox: 33.4*; L major viab: 100.4*; BaF3 tox: 4.4; bCat nuc transl: inconclusive; MT stabilizer: 18.5; BaF3 parental 2: 14.9; JAK2V617F conf: 92.3*

What do the screens show for `CC1=CC(C)(C)N(S(=O)(=O)c2ccc(C)cc2)c2ccccc21`?
APP 5UTR inh: 20.2; Ba/F3 V617F tox: 30.2*; L major viab: 100.0*; BaF3 tox: 10.7; MT stabilizer: 12.0; BaF3 parental 2: 46.0*; JAK2V617F conf: 94.5*

What do the screens show for `Cn1ccc(C(=O)Oc2ccc(C(=O)Nc3ccc(F)cc3F)cc2)n1`?
APP 5UTR inh: -24.2; Ba/F3 V617F tox: -3.2; L major viab: -6.9; BaF3 tox: 2.0; bCat nuc transl: -2.9; MT stabilizer: 3.7

How did CCCCOc1ccccc1C1C(C(=O)OC)=CN(CC)C=C1C(=O)OC do in these assays?
APP 5UTR inh: 1.5; Ba/F3 V617F tox: 28.9*; L major viab: 60.9*; BaF3 tox: 26.4; bCat nuc transl: -1.5; MT stabilizer: 2.2; BaF3 parental 2: 29.7*; JAK2V617F conf: 35.1*

Results for O=C(CNC1CCCCCC1)Nc1ccc(N2CCCC2)cc1 ?
APP 5UTR inh: -4.6; Ba/F3 V617F tox: 0.3; L major viab: 18.6; BaF3 tox: 0.5; bCat nuc transl: -0.9; MT stabilizer: 2.4

What do the screens show for `COc1ccc(NC(=O)CCCn2c(=O)c3sccc3n(Cc3ccccc3)c2=O)cc1`?
APP 5UTR inh: 18.2; Ba/F3 V617F tox: 1.5; L major viab: 6.0; BaF3 tox: -0.3; bCat nuc transl: 2.6; MT stabilizer: 2.7

How did CCCNC(=O)Nc1cc(OCC)c(N2CCOCC2)cc1OCC do in these assays?
APP 5UTR inh: -9.3; Ba/F3 V617F tox: 0.5; L major viab: -6.0; BaF3 tox: 4.0; bCat nuc transl: -5.3; MT stabilizer: 2.5

What do the screens show for `O=C1CCCN1CCCN=c1c([N+](=O)[O-])nn(-c2ccc(Cl)cc2)n1O`?
APP 5UTR inh: 5.6; Ba/F3 V617F tox: 32.0*; L major viab: 73.0*; BaF3 tox: 24.7; bCat nuc transl: -3.3; MT stabilizer: 17.9; BaF3 parental 2: 8.1; JAK2V617F conf: 38.1*

Results for CCCC(=O)Nc1ccc(Cl)c(NC(=O)c2cccnc2)c1 ?
APP 5UTR inh: -3.9; Ba/F3 V617F tox: 60.1*; L major viab: 4.9; BaF3 tox: 1.5; bCat nuc transl: -0.4; MT stabilizer: 3.4; BaF3 parental 2: -3.0; JAK2V617F conf: -3.7

Results for O=C1CS/C(=N/N=C/c2c[nH]c3ccccc23)N1 ?
Ba/F3 V617F tox: 3.5; BaF3 tox: 2.3; bCat nuc transl: 0.7

Results for O=C1c2ccccc2C(=O)N1c1ncn[nH]1 ?
Ba/F3 V617F tox: 0.3; BaF3 tox: -1.9; bCat nuc transl: -3.3

What do the screens show for `Cc1nc([N+](=O)[O-])c(Br)n1Cc1ccc(Cl)c(Cl)c1`?
APP 5UTR inh: 21.4; Ba/F3 V617F tox: 46.4*; L major viab: 100.5*; BaF3 tox: -1.8; bCat nuc transl: 0.5; MT stabilizer: 3.0; BaF3 parental 2: 1.5; JAK2V617F conf: 84.6*
